Experimental data taken from ChEMBL document CHEMBL4673340 (J Med Chem, 2020).
pEC50, pIC50: −log10 of the molar value. Activity calls are given as the source filed them. The calls are words filed in the database; no cut-off is given here.

Assays:
[1] = AUC (0 to infinity) in ICR mouse at 1 mg/kg, iv by LC-MS/MS analysis; type: ADME, organism-based; design: route intravenous, time infinity, dose 1 mg/kg; conditions: in vivo
Procedure, shortened: (§1)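 Male/female unspecified ICR mice, n=3 per route. Intravenous 1 mg/kg in 5% DMA in water; oral 10 mg/kg in 0.5% MC. Plasma is processed by protein precipitation and analysed by LC–MS/MS using an acetonitrile/0.1% formic acid gradient. Values are means of the three animals.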

Cytochrome P450 3A4 = Cytochrome P450 3A4 (Homo sapiens, UniProt P08684); test: Inhibition of CYP3A4 (unknown origin); type: ADME
Sequence of Cytochrome P450 3A4 (P08684 whole entry): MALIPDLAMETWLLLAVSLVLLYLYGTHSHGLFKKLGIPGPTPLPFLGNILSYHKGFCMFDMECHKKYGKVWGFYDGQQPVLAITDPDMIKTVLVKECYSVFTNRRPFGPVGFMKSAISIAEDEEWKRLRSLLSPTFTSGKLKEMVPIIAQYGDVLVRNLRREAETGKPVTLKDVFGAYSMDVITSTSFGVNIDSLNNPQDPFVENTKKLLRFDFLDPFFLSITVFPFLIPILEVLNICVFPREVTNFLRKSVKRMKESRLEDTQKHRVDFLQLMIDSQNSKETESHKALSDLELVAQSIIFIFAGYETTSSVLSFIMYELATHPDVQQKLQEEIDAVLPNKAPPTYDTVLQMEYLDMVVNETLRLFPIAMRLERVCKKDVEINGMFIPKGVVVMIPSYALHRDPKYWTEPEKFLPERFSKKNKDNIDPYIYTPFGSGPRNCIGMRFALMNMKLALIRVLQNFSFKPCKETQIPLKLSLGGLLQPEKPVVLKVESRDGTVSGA

SK-BR-3 = test: Antiproliferation activity against human SK-BR-3 cells incubated for 7 days by CellTiter-Glo luminescent cell viability assay; type: functional, cell-based; conditions: SK-BR-3, 168 h
Procedure, shortened: (§2)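 Seeding density is set per line for log growth over 7 days. Cells attach 16 h, then are treated in duplicate with a 10-point dilution series for 7 days. CellTiter-Glo luminescence (ATP) is read, and viability is expressed relative to mock-treated control. EC50 is the mean of three independent experiments run in triplicate.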

NCI-H209 [2] = test: Potentiation of TMZ-induced antitumor activity against human NCI-H209 cells xenografted in BALB/c nude mouse assessed as tumor relapse rate at […], po BID for 28 days and co-treated with 50 mg/kg, po QD TMZ for 5 consecutive days at start of study and again 14 days later and measured after 68 days; type: functional, organism-based; conditions: time 28.0 day
[3] = Clearance in Sprague-Dawley rat at 2 mg/kg, iv by LC-MS/MS analysis; type: ADME, organism-based; conditions: in vivo
Procedure, shortened: (§3)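 Sprague-Dawley rats (n=3) get 2 mg/kg iv formulated in 38% DMA in water. Plasma is protein-precipitated and quantified by LC–MS/MS (C18, acetonitrile/0.1% formic acid gradient). Parameters are means of the three rats.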

[4] = AUC (0 to infinity) in Beagle dog at 1 mg/kg, iv by LC-MS/MS analysis; type: ADME, organism-based, Canis lupus familiaris; design: time infinity, route intravenous, dose 1 mg/kg; conditions: in vivo
Procedure, shortened: (§4)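 Three Beagle dogs; iv dose 1 mg/kg in 25% DMA in water; oral dose 2 mg/kg in 0.5% CMC-Na. Plasma drug concentrations are measured by LC–MS/MS. Values are the mean of three dogs.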

NCI-H209 [5] = test: Antitumor activity against human NCI-H209 cells xenografted in BALB/c nude mouse assessed as inhibition of tumor growth at […], po BID for 28 days; conditions: time 28.0 day
[6] = Tmax in Beagle dog at 2 mg/kg, po by LC-MS/MS analysis; type: ADME, organism-based, Canis lupus familiaris; conditions: in vivo
Procedure, shortened: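 Beagle dogs, three per group. iv 1 mg/kg in 25% DMA in water; oral 2 mg/kg. Values are means of three dogs.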

[7] = Clearance in dog liver microsomes; type: ADME, Canis lupus familiaris, Microsome; conditions: read-out: CLH
[8] = Antiproliferation activity against human UWB1289 cells expressing BRCA1 mutant incubated for 7 days by CellTiter-Glo luminescent cell viability assay; type: functional, cell-based; conditions: UWB1289, 168 h; procedure, shortened: as §2
[9] = AUC (0 to infinity) in ICR mouse at 10 mg/kg, po by LC-MS/MS analysis; type: ADME, organism-based; design: time infinity, route oral, dose 10 mg/kg; conditions: in vivo; procedure, shortened: as §1
[10] = Half life in Beagle dog at 2 mg/kg, po by LC-MS/MS analysis; type: ADME, organism-based, Canis lupus familiaris; conditions: in vivo; procedure, shortened: as §4
NCI-H209 [11] = test: Potentiation of TMZ-induced antitumor activity against human NCI-H209 cells xenografted in BALB/c nude mouse assessed as inhibition of tumor growth at […], po BID for 28 days and co-treated with 50 mg/kg, po QD TMZ for 5 consecutive days at start of study and again 14 days later; type: functional, organism-based; conditions: time 28.0 day
[12] = Half life in Sprague-Dawley rat at 5 mg/kg, po by LC-MS/MS analysis; conditions: in vivo
Cytochrome P450 2D6 = Cytochrome P450 2D6 (Homo sapiens, UniProt P10635); test: Inhibition of CYP2D6 (unknown origin); type: ADME
Sequence of Cytochrome P450 2D6 (P10635 whole entry): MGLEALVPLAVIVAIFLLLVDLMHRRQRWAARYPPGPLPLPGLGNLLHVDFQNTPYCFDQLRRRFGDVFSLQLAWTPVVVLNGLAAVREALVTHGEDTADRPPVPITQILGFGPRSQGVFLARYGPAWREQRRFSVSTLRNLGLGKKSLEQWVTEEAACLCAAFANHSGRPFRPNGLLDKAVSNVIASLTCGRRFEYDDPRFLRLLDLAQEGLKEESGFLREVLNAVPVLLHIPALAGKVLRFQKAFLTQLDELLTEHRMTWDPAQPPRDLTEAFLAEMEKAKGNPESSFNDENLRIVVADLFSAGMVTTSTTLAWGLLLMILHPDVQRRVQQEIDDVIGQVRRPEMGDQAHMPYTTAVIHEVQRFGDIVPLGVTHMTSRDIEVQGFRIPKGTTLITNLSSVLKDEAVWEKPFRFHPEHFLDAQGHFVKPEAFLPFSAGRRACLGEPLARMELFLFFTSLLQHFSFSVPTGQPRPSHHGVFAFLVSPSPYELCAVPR

[13] = biological target: Poly [ADP-ribose] polymerase 2 (Homo sapiens, UniProt Q9UGN5); test: Inhibition of PARP-2 (unknown origin) pre-incubated for 30 mins before addition of activated DNA and NAD by chemiluminescent assay
Sequence of Poly [ADP-ribose] polymerase 2 (Q9UGN5 whole entry): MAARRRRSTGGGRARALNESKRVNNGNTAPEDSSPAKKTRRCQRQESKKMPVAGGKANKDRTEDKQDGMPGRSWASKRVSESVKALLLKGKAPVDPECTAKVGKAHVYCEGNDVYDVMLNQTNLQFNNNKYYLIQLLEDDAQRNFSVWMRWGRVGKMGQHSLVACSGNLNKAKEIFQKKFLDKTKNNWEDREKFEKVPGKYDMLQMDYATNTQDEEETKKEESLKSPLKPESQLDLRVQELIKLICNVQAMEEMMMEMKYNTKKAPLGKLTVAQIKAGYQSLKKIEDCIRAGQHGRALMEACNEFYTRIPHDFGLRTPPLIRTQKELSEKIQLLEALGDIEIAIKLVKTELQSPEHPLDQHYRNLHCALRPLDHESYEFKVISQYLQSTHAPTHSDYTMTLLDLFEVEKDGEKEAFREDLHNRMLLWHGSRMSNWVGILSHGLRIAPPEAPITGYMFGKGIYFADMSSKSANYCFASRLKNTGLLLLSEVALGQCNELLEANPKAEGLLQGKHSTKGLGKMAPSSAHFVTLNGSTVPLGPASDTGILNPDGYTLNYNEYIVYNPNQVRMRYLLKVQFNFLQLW

[14] = Half life in Sprague-Dawley rat at 2 mg/kg, iv by LC-MS/MS analysis; type: ADME, organism-based; conditions: in vivo; procedure, shortened: as §3
Cytochrome P450 2C9 = Cytochrome P450 2C9 (Homo sapiens, UniProt P11712); test: Inhibition of CYP2C9 (unknown origin); type: ADME
Sequence of Cytochrome P450 2C9 (P11712 whole entry): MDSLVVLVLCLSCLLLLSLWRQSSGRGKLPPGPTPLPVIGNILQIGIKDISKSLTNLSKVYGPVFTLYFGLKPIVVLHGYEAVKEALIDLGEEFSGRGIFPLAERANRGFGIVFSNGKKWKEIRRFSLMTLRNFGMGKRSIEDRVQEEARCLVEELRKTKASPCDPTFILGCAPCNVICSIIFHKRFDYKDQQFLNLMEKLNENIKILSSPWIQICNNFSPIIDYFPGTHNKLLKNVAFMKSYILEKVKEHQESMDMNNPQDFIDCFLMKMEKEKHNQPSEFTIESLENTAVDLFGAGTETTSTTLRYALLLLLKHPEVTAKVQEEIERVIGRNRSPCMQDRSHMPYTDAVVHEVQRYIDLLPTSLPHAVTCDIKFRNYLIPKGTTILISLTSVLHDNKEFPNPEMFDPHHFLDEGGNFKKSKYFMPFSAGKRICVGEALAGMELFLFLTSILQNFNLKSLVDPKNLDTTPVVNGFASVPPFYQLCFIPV

[15] = Cmax in Beagle dog at 2 mg/kg, po by LC-MS/MS analysis; type: ADME, organism-based, Canis lupus familiaris; design: route oral, dose 2 mg/kg; conditions: in vivo; procedure, shortened: as §4
MDA-MB-231 = test: Antiproliferation activity against human MDA-MB-231 cells incubated for 7 days by CellTiter-Glo luminescent cell viability assay; type: functional, cell-based; conditions: MDA-MB-231, 168 h; procedure, shortened: as §2
Cytochrome P450 1A2 = Cytochrome P450 1A2 (Homo sapiens, UniProt P05177); test: Inhibition of CYP1A2 (unknown origin); type: ADME
Sequence of Cytochrome P450 1A2 (P05177 whole entry): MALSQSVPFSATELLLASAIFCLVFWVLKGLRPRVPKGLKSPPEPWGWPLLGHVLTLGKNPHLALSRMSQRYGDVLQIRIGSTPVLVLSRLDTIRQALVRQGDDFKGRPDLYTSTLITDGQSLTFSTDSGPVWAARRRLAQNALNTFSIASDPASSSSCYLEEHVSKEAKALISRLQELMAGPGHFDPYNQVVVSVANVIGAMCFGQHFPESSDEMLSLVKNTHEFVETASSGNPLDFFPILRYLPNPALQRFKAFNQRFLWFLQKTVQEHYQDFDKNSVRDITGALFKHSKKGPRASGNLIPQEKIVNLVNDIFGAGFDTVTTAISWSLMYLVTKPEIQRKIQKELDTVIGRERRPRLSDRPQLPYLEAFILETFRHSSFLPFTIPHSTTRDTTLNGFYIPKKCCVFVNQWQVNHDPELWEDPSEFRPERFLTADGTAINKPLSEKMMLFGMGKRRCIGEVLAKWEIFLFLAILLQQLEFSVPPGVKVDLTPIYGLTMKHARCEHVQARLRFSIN

[16] = Drug level in C57BL/6 mouse brain at 10 mg/kg, po after 2 hrs; type: ADME, organism-based; conditions: read-out: Drug uptake
Procedure, shortened: (§5)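 C57BL/6 mice (n=3) dosed orally at 10 mg/kg in 0.5% MC. Plasma and brain are sampled at 1, 2 and 4 h. Brain is homogenized in 3 volumes of saline, then acetonitrile protein precipitation; plasma is likewise precipitated. Both are analysed by LC–MS/MS and reported as means.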

[17] = Drug level in C57BL/6 mouse brain at 10 mg/kg, po after 4 hrs; type: ADME, organism-based; conditions: read-out: Drug uptake; procedure, shortened: as §5
[18] = biological target: Solute carrier family 22 member 2, OCT2 (Homo sapiens) (UniProt O15244); test: Inhibition of OCT2 (unknown origin) up to 50 uM; conditions: dose microM <=50
Sequence of Solute carrier family 22 member 2, OCT2 (Homo sapiens) (O15244 whole entry, looked up): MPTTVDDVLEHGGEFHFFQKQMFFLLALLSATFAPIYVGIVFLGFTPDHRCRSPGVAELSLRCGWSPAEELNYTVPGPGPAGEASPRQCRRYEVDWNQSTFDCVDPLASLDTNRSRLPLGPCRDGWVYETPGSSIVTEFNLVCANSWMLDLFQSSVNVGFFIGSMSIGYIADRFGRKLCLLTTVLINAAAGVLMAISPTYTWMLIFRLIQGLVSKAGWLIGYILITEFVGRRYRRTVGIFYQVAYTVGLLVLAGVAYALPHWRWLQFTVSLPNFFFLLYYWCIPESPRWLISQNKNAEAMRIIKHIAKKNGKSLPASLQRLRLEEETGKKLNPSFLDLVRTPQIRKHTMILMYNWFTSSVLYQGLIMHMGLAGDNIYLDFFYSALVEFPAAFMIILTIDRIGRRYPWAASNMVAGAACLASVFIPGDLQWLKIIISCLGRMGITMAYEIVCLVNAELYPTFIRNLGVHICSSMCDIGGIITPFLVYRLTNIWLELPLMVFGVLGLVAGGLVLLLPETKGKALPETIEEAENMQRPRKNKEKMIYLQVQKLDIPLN

[19] = Toxicity in BALB/c nude mouse xenografted with human NCI-H209 cells assessed as induction of body weight loss at […], po BID for 28 days and co-treated with 50 mg/kg, po QD TMZ for 5 consecutive days at start of study and again 14 days later relative to TMZ alone; type: organism-based; conditions: in vivo, dose 0.75 mg/kg, time 28 day
[20] = Drug level in C57BL/6 mouse brain at 10 mg/kg, po after 1 hrs; type: ADME, organism-based; conditions: read-out: Drug uptake; procedure, shortened: as §5
[21] = Oral bioavailability in ICR mouse at 10 mg/kg by LC-MS/MS analysis; type: ADME, organism-based; conditions: in vivo
Procedure, shortened: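 Three ICR mice per arm. iv dose 1 mg/kg in 5% DMA in water; oral dose 10 mg/kg in 0.5% MC. Plasma was processed by protein precipitation, diluted with water and quantified by LC-MS/MS (C18 column, acetonitrile/0.1% formic acid gradient). Values are means of three animals.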

HCC1395 = test: Antiproliferation activity against human HCC1395 cells expressing BRCA1 mutant incubated for 7 days by CellTiter-Glo luminescent cell viability assay; type: functional, cell-based; conditions: HCC1395, 168 h; procedure, shortened: as §2
[22] = biological target: Broad substrate specificity ATP-binding cassette transporter ABCG2 (Homo sapiens, UniProt Q9UNQ0); test: Inhibition of BCRP (unknown origin) up to 30 uM
Sequence of Broad substrate specificity ATP-binding cassette transporter ABCG2 (Q9UNQ0 whole entry): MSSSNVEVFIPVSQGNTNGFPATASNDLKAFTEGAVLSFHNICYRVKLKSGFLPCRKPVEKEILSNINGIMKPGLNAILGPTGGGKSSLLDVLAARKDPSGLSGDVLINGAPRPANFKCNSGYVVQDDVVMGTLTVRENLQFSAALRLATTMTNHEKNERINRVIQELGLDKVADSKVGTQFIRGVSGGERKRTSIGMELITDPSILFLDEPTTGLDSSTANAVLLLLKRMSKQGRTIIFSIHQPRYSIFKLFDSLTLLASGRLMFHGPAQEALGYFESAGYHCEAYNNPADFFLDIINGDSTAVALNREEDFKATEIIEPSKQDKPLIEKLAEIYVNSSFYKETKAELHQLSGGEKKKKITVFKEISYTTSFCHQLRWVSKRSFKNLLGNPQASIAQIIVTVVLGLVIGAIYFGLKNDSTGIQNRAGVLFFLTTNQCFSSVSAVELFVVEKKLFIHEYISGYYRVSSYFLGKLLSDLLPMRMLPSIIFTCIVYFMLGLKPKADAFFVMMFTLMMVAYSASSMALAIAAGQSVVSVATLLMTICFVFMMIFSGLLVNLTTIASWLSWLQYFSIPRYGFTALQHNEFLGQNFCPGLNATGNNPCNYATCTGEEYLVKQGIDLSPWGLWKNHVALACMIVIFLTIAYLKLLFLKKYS

[23] = Cmax in Sprague-Dawley rat at 5 mg/kg, po by LC-MS/MS analysis; conditions: in vivo
[24] = Apparent permeability from apical to basolateral side in human Caco-2 cells; type: ADME, cell-based

C[C@]12CCCN1CC1=NNC(=O)c3cc(F)cc4[nH]c2c1c34 [PAMIPARIB]
AUC [1]: 1757 ng·h/mL | pIC50 (Cytochrome P450 3A4): < 5.00 | pEC50 (SK-BR-3): < 5.00 | Activity (NCI-H209 [2]): Active | clearance [3]: 22.7 mL/min/kg | AUC(0-inf) [4]: 1080 ng·h/mL | TGI (NCI-H209 [5]): inactive | Tmax [6]: 0.417 h | microsomal CLint [7]: 9.5 µL/min/mg | pEC50 [8]: 7.27 | AUC [9]: 5521 ng·h/mL | half-life [10]: 3.62 h | TGI (NCI-H209 [11]): Active | half-life [12]: 5.5 h | pIC50 (Cytochrome P450 2D6): < 5.00 | pIC50 [13]: 9.05 | half-life [14]: 5.3 h | pIC50 (Cytochrome P450 2C9): < 5.00 | Cmax [15]: 502 ng/mL | pEC50 (MDA-MB-231): < 5.00 | pIC50 (Cytochrome P450 1A2): < 5.00 | concentration at 2 h [16]: 252 ng/g | concentration at 4 h [17]: 135 ng/g | inhibition [18]: inactive | Activity [19]: Non-Toxic | concentration at 1 h [20]: 613 ng/g | F [21]: 98.7% | pEC50 (HCC1395): 7.37 | inhibition (INH) [22]: Not Active | Cmax [23]: 861 ng/mL | Papp A→B [24]: 30.3 ×10⁻⁶ cm/s
